The source of these data is ChEMBL document CHEMBL5653631, “A Potent and Selective ULK1 Inhibitor Suppresses Autophagy and Sensitizes Cancer Cells to Nutrient Stress” (iScience, 2018).

Assay [1] concerns the target Mitogen-activated protein kinase 9 (Homo sapiens) (UniProt P45984). Nature of the assay: Inhibition of human recombinant JNK2 at 15 nM related to control ULK1.
Assay [2] concerns the target Casein kinase I isoform gamma-1 (Homo sapiens) (UniProt Q9HCP0). Nature of the assay: Inhibition of human recombinant CK1g1 at 15 nM related to control ULK1.
Assay [3] has as its target Serine/threonine-protein kinase 32B (Homo sapiens) (UniProt Q9NY57). In words: Inhibition of human recombinant YANK2 at 15 nM in presence of ATP by radiometric assay relative to control.
In assay [4] the target is Serine/threonine-protein kinase VRK2 (Homo sapiens) (UniProt Q86Y07). In words: Inhibition of human recombinant VRK2 at 15 nM in presence of ATP by radiometric assay relative to control.
Sequence of Serine/threonine-protein kinase VRK2 (Homo sapiens) (Q86Y07 whole entry): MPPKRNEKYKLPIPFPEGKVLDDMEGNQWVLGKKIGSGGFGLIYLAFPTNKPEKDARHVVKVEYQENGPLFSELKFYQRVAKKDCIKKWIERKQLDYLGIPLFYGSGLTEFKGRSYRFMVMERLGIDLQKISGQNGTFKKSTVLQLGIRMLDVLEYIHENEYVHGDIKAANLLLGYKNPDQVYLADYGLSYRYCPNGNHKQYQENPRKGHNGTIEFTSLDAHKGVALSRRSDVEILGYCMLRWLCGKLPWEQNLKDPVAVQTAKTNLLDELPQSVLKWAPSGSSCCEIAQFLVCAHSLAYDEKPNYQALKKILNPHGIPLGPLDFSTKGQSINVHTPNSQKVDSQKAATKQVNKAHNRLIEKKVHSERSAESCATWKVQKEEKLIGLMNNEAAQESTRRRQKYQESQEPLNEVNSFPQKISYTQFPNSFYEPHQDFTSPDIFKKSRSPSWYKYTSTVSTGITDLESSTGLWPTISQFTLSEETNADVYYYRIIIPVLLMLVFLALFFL
Assay [5] concerns the target T1, Serine/threonine-protein kinase 3 (Homo sapiens) (UniProt Q13188).
T1 sequence (whole entry): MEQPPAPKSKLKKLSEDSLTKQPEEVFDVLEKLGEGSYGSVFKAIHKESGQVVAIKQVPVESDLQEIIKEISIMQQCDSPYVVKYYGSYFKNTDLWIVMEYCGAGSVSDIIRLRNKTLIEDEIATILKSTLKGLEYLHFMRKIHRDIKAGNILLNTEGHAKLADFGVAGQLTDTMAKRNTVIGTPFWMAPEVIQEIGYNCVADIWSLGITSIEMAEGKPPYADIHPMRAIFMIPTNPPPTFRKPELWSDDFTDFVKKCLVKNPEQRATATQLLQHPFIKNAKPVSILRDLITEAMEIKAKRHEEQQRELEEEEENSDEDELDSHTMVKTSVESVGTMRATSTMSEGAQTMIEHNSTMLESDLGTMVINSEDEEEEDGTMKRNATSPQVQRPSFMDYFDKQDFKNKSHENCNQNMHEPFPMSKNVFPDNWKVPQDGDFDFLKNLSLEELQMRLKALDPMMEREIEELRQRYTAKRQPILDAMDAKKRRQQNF
Nature of the assay: Inhibition of human recombinant MST2 at 40 nM related to control ULK1.

Assay [6] has as its target Insulin receptor (Homo sapiens) (UniProt P06213). Nature of the assay: Inhibition of human recombinant INSR at 500 nM in presence of ATP by radiometric assay relative to control.
The species entered for assay [7] is Homo sapiens. In words: Inhibition of human recombinant CK1d at 500 nM in presence of ATP by radiometric assay relative to control.
The target in assay [8] is Calcium/calmodulin-dependent protein kinase type 1B (Homo sapiens) (UniProt Q6P2M8). Nature of the assay: Inhibition of human recombinant CaMK1b at 500 nM related to control ULK1.
Sequence of Calcium/calmodulin-dependent protein kinase type 1B (Homo sapiens) (Q6P2M8 whole entry): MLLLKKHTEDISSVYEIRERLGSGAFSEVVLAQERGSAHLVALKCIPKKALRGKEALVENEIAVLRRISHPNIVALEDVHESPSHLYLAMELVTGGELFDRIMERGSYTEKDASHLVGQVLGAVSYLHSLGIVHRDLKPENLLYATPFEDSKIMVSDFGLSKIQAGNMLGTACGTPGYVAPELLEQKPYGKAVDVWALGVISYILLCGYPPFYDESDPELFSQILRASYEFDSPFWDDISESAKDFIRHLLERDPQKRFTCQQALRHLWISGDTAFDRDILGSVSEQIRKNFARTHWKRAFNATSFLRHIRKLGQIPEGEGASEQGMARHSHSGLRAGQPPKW
Assay [9] concerns the target T2, Testis-specific serine/threonine-protein kinase 3 (Homo sapiens) (UniProt Q96PN8).
T2 sequence (whole entry): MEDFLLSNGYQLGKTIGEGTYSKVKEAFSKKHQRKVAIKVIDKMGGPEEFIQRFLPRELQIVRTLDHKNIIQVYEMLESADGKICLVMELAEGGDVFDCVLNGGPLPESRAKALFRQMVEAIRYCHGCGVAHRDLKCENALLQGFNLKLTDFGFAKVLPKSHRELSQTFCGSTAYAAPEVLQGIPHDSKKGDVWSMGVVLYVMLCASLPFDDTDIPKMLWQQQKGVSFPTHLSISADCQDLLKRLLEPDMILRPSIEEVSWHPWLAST
Nature of the assay: Inhibition of human recombinant TSSK3 at 500 nM related to control ULK1.

Assay [10] is filed under the species Homo sapiens. Nature of the assay: Inhibition of human recombinant ABL at 500 nM in presence of ATP by radiometric assay relative to control. In a few lines:
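Panel of 327 recombinant human kinases in radiometric activity assays, each screened in duplicate at a single inhibitor concentration; percent activity remaining relative to vehicle control, percent inhibition taken as 100 minus activity remaining.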

Assay [11] concerns the target T3, Serine/threonine-protein kinase Sgk3 (Homo sapiens) (UniProt Q96BR1).
T3 sequence (whole entry): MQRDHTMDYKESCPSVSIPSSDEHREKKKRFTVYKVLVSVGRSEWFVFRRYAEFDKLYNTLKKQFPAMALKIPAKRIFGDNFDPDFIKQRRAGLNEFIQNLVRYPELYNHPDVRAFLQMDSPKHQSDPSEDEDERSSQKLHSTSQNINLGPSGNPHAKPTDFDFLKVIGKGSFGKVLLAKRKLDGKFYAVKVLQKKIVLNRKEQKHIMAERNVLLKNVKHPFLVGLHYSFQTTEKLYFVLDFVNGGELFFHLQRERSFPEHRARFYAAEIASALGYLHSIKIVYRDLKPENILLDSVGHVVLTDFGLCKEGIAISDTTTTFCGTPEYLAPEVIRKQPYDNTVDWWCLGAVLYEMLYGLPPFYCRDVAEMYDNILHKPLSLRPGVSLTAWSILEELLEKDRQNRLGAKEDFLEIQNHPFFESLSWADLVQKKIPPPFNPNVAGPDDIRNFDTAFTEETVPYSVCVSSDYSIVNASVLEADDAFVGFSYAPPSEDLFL
In words: Inhibition of human recombinant SGK3 at 500 nM related to control ULK1.

The target in assay [12] is T4, G protein-coupled receptor kinase 3 (Homo sapiens) (UniProt P35626).
T4 sequence (whole entry): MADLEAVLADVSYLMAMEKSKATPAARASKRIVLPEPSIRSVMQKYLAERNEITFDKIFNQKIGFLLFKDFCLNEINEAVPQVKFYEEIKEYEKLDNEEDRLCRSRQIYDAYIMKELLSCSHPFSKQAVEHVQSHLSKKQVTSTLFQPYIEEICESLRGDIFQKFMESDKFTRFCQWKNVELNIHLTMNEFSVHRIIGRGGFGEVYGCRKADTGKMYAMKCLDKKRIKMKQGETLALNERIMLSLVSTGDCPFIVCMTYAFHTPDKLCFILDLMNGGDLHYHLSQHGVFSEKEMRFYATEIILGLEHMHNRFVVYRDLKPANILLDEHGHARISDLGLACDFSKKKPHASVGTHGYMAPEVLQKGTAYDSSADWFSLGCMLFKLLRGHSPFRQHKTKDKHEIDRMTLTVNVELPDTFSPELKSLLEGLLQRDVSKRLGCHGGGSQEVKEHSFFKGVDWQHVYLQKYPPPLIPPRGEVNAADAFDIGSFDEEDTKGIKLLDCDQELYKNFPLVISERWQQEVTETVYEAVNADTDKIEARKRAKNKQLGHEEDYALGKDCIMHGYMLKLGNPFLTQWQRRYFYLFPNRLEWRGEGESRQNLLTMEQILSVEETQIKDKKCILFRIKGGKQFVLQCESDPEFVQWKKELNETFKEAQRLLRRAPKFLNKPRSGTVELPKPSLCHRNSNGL
In words: Inhibition of human recombinant BARK2 at 500 nM related to control ULK1.

In assay [13] the target is STE20-like serine/threonine-protein kinase (Homo sapiens) (UniProt Q9H2G2). Nature of the assay: Inhibition of human recombinant SLK at 500 nM in presence of ATP by radiometric assay relative to control.
Sequence of STE20-like serine/threonine-protein kinase (Homo sapiens) (Q9H2G2 whole entry, looked up): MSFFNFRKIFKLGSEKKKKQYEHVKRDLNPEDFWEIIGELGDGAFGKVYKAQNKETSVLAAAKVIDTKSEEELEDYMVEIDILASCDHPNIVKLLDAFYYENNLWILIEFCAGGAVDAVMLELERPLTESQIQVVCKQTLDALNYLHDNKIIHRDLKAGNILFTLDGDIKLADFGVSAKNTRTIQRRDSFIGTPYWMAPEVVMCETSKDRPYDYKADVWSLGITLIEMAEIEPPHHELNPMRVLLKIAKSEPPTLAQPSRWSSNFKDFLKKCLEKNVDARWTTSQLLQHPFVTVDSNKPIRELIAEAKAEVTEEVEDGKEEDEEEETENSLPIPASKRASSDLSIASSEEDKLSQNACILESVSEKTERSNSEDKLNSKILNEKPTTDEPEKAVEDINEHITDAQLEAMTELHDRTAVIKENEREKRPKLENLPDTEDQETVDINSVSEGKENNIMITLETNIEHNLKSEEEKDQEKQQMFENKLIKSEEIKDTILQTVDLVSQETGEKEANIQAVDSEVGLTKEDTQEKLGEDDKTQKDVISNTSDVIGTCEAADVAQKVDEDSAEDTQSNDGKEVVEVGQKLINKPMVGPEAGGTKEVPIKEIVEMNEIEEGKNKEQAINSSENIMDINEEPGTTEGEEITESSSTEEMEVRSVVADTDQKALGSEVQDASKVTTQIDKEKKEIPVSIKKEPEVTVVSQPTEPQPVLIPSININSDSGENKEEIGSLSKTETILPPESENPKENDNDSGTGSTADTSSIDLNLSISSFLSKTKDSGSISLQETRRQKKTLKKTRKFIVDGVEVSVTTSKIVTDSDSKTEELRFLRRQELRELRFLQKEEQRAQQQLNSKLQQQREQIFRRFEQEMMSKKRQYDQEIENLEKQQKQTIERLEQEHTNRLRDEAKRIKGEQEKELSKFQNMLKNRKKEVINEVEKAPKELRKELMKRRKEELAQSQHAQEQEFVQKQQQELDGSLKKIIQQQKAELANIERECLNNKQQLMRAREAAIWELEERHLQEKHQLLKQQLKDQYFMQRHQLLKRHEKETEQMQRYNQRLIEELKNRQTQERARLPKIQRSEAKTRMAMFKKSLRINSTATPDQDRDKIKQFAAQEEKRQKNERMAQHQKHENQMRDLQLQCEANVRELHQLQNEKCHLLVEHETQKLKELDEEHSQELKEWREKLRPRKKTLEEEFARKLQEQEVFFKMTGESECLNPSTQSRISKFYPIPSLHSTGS

Sequence of Serine/threonine-protein kinase 32B (Homo sapiens) (Q9NY57 whole entry): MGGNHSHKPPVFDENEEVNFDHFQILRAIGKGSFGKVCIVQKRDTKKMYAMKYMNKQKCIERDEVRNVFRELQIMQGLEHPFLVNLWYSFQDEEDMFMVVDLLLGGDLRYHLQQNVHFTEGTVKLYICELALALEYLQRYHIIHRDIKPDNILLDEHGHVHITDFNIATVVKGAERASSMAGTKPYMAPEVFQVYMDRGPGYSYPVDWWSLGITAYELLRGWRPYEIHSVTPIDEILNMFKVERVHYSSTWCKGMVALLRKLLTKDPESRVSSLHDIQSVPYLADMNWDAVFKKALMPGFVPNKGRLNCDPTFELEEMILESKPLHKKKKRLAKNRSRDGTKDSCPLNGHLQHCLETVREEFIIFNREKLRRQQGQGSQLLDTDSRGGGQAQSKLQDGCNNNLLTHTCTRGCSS
Sequence of Casein kinase I isoform gamma-1 (Homo sapiens) (Q9HCP0 whole entry, looked up, canonical isoform): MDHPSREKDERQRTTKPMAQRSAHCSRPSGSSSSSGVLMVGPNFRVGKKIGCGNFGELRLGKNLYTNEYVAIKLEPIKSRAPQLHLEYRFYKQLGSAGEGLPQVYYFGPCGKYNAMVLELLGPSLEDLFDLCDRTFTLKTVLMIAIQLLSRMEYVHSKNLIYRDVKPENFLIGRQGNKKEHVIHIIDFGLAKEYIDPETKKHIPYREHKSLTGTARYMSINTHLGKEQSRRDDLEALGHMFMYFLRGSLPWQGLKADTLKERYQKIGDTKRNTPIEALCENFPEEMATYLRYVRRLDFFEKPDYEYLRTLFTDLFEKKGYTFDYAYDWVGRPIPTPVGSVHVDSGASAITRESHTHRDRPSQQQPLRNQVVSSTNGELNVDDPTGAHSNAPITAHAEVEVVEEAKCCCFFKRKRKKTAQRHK
Sequence of Mitogen-activated protein kinase 9 (Homo sapiens) (P45984 whole entry, looked up, canonical isoform): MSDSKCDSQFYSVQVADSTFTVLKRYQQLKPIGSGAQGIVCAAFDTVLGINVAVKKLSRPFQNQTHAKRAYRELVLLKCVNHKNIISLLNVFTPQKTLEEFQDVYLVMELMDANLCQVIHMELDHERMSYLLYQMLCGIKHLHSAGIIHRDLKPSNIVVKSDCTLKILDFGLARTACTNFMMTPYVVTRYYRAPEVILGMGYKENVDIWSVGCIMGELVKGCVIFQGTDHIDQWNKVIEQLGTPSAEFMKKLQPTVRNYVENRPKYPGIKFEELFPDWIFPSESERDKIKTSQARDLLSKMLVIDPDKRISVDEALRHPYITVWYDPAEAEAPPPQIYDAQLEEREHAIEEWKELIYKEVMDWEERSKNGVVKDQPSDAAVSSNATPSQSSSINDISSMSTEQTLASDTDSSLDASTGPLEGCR
Sequence of Insulin receptor (Homo sapiens) (P06213 28-758 limits assumed): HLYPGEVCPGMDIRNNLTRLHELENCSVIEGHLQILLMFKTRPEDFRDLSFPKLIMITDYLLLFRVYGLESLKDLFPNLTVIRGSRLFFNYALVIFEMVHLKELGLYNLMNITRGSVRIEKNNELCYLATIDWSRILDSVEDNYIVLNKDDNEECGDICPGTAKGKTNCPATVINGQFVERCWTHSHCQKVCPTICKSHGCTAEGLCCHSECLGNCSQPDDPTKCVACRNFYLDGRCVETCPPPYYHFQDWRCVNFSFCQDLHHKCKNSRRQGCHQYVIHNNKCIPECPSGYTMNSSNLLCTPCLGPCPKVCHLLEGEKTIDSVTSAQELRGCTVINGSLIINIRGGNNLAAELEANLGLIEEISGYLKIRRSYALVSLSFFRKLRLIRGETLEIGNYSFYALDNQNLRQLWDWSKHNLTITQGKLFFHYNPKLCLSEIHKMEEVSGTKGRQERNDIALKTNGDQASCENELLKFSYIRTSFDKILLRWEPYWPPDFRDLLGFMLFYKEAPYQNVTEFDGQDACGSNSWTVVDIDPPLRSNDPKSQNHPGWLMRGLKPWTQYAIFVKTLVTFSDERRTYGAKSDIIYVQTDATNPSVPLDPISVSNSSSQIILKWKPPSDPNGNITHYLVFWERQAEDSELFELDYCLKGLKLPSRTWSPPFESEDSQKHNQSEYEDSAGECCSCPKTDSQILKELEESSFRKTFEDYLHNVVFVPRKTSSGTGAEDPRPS
Sequence of Insulin receptor (Homo sapiens) (P06213 763-1382 limits assumed): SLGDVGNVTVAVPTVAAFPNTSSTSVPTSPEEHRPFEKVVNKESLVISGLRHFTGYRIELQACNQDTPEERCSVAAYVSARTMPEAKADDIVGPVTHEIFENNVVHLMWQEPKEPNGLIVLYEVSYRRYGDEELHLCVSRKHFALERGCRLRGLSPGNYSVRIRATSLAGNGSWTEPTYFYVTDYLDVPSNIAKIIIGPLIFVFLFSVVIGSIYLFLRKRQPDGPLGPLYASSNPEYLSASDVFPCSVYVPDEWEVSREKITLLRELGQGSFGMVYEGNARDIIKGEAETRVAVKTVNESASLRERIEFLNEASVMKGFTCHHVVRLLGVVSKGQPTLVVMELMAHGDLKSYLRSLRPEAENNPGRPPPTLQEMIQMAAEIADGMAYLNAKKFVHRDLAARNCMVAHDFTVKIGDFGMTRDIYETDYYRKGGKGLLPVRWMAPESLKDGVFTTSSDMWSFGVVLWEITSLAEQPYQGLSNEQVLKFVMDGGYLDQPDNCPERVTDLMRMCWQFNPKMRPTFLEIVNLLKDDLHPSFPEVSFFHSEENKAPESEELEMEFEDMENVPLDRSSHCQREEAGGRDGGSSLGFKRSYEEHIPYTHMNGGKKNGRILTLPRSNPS

As a reminder, the inhibition is the percentage by which the read-out fell short of the control. Take `CC(C)[C@H](NC(=O)c1cc(-c2cnn3cc(-c4ccc(OCCN5CCCCC5)cc4)cnc23)cs1)C(F)(F)F`: the fold change (FC) in assay [1] and in assay [2] was 0 throughout. Further, the inhibition in assay [3] and in assay [4] was 0% each time.

In the case of `O=C(N[C@@H](C1CC1)C(F)(F)F)c1cc(-c2cnn3cc(-c4ccc(F)cc4)cnc23)cs1`, the fold change (FC) in [5] was found to be 0.

As to `CNC(=O)c1ccccc1Oc1nc(Nc2cc(OC)c(OC)c(OC)c2)ncc1Br`, the inhibition was 0% in assay [6], 10% in the assay filed under Homo sapiens [7], 14% in the assay filed under Homo sapiens [10] and 15% in [13]. In addition, the fold change (FC) in [8] was found to be 0; in assay [9], 0; in [11], 0.01; in assay [12], 0.09.
